Consider one molecule from ChEMBL document CHEMBL4251662, “Alkyl indole-based cannabinoid type 2 receptor tools: Exploration of linker and fluorophore attachment” (Eur J Med Chem, 2018).

Molecules are shown by their SMILES. Active and inactive are the calls of the source. No cut-off for these calls is given here. A value given as a limit tells only on which side of the number the result lay.

For data set [1], the target named is T1, Free fatty acid receptor 4 (Homo sapiens) (UniProt Q5NUL3).
T1 sequence (whole entry): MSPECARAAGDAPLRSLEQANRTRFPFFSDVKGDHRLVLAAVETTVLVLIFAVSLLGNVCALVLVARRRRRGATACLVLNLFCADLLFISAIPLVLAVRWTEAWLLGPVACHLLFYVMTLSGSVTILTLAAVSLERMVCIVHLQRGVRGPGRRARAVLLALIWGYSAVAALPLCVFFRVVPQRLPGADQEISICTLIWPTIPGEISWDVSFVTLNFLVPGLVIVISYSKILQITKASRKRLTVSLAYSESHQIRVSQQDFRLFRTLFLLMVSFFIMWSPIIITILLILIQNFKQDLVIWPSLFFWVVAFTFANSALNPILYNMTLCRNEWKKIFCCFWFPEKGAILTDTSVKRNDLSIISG
The experiment in a line: Agonist activity at GPR120 (unknown origin). The format is functional.

Data set [2] relates to HEK293. The data set is described as follows: Effect on forskolin-stimulated cAMP level in HEK293 cells at 1 uM by BRET assay relative to control. The note with it: human, hek293, 1 µM. The format is ADME, cell-based. A digest of the protocol:
(§1)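 Wild-type HEK293 cells lacking transfected receptor, tested at 10 µM and 1 µM. Forskolin-stimulated cAMP measured by BRET as a check that responses are receptor-mediated.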

Data set [3] concerns the target Potassium voltage-gated channel subfamily KQT member 2 (Homo sapiens) (UniProt O43526). The experiment in a line: Agonist activity at KCNQ2 (unknown origin).
Data set [4] has as its target T2, Nicotinamide N-methyltransferase (Homo sapiens) (UniProt P40261).
T2 sequence (whole entry): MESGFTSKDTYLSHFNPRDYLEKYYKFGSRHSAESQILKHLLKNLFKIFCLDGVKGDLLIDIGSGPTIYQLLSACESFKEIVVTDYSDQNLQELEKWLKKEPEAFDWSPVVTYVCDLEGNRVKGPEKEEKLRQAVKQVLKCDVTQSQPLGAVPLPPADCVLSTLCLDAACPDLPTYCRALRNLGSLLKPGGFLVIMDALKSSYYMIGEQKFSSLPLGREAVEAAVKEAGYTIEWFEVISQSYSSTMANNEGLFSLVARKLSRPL
The data set is described as follows: Inhibition of NNMT (unknown origin).

In data set [5] the target is Interleukin-17A (Homo sapiens) (UniProt Q16552). The data set is described as follows: Inhibition of IL-17 (unknown origin) assessed as disruption of IL-17 protein-protein interaction.
Data set [6] concerns the target T3, Cannabinoid receptor 1 (Homo sapiens, UniProt P21554). The data set is described as follows: Activity at N-terminal HA-tagged human CB1 receptor expressed in HEK293 cells transfected with YFP-Epac-RLuc assessed as effect on forskolin-stimulated cAMP level by BRET assay relative to control. The format is functional, cell-based. The gist of the method: (§2)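 BRET cAMP biosensor read-out in HEK293 cells expressing HA-tagged human CB1 or CB2, with forskolin stimulation (5 µM). Concentration-response curves; area-under-curve values normalised to forskolin alone = 100% and basal = 0%. EC50 taken for agonists and IC50 for inverse agonists. Mean of at least three independent experiments, each point in duplicate.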
For orientation: Cyclic AMP is a second messenger, typically raised through Gs and lowered through Gi signalling.

Data set [7] addresses T3, Cannabinoid receptor 1. The experiment in a line: Activity at N-terminal HA-tagged human CB1 receptor expressed in HEK293 cells transfected with YFP-Epac-RLuc assessed as effect on forskolin-stimulated cAMP level by BRET assay. It counts as functional, cell-based. A digest of the protocol:
as §2

Data set [8] deals with HEK293. The data set is described as follows: Effect on forskolin-stimulated cAMP level in HEK293 cells at 10 uM by BRET assay relative to control. The format is ADME, cell-based. The settings on record: human, hek293, 10 µM. The gist of the method: as §1
Data set [9] deals with T4, Cannabinoid receptor 2 (Homo sapiens, UniProt P34972). The experiment in a line: Displacement of [3H]CP55,940 from N-terminal HA-tagged human CB2 receptor expressed in HEK293 cell membranes at 10 uM after 1 hr by microbeta scintillation counting method relative to control. A digest of the protocol:
(§3)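 Single-point competition screen against [3H]CP55,940 in HEK293 cells over-expressing 3HA-tagged hCB2 or hCB1. Compounds giving more than 50% displacement went on to full concentration-response curves.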

Data set [10] concerns the target T4, Cannabinoid receptor 2. The experiment in a line: Activity at N-terminal HA-tagged human CB2 receptor expressed in HEK293 cells transfected with YFP-Epac-RLuc assessed as effect on forskolin-stimulated cAMP level by BRET assay relative to control. It counts as functional, cell-based. A digest of the protocol: as §2
Data set [11] has as its target T3, Cannabinoid receptor 1. The data set is described as follows: Displacement of [3H]CP55,940 from N-terminal HA-tagged human CB1 receptor expressed in HEK293 cell membranes after 1 hr by microbeta scintillation counting method. The note with it: read-out: Ki. (In general: In a radioligand displacement assay an active substance lowers the binding of a labelled ligand.)

Data set [12] concerns the target T4, Cannabinoid receptor 2. The experiment in a line: Activity at N-terminal HA-tagged human CB2 receptor expressed in HEK293 cells transfected with YFP-Epac-RLuc assessed as effect on forskolin-stimulated cAMP level by BRET assay. The format is functional, cell-based. The gist of the method:
as §2

In data set [13] the target is Proprotein convertase subtilisin/kexin type 9 (Homo sapiens) (UniProt Q8NBP7). The experiment in a line: Inhibition of PCSK9 (unknown origin).
Another data set concerns Leishmania donovani. The data set is described as follows: Growth inhibition of Leishmania donovani. It counts as functional, organism-based.
Data set [14] addresses T3, Cannabinoid receptor 1. The experiment in a line: Displacement of [3H]CP55,940 from N-terminal HA-tagged human CB1 receptor expressed in HEK293 cell membranes at 10 uM after 1 hr by microbeta scintillation counting method relative to control. A digest of the protocol:
as §3

Data set [15] deals with T4, Cannabinoid receptor 2. The data set is described as follows: Displacement of [3H]CP55,940 from N-terminal HA-tagged human CB2 receptor expressed in HEK293 cell membranes after 1 hr by microbeta scintillation counting method. The settings on record: read-out: Ki.
Data set [16] deals with T5, Potassium voltage-gated channel subfamily KQT member 3 (Homo sapiens) (UniProt O43525).
T5 sequence (whole entry): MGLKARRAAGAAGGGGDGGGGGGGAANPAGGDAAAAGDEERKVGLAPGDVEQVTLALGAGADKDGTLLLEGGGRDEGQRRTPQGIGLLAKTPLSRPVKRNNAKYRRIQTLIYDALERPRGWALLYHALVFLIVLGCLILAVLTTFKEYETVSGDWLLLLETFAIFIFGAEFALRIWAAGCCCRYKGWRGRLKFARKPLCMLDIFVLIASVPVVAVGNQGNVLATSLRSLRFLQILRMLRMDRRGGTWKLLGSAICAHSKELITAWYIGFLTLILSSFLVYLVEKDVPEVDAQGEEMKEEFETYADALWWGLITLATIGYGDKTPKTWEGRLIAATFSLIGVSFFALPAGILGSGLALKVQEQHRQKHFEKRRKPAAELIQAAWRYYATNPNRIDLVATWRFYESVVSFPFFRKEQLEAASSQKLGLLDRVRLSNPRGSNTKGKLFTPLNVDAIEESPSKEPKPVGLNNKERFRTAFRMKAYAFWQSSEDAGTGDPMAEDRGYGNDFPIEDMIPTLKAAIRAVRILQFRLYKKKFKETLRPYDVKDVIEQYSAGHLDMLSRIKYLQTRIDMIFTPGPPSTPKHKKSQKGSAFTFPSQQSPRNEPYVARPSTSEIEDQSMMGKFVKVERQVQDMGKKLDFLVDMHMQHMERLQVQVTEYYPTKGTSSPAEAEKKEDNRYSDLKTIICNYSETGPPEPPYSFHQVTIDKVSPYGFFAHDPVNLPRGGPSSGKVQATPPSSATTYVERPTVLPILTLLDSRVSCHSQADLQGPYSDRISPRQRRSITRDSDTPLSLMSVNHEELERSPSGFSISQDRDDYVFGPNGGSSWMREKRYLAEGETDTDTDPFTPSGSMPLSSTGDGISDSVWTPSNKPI
The data set is described as follows: Agonist activity at KCNQ3 (unknown origin).

T4 sequence (P34972 whole entry): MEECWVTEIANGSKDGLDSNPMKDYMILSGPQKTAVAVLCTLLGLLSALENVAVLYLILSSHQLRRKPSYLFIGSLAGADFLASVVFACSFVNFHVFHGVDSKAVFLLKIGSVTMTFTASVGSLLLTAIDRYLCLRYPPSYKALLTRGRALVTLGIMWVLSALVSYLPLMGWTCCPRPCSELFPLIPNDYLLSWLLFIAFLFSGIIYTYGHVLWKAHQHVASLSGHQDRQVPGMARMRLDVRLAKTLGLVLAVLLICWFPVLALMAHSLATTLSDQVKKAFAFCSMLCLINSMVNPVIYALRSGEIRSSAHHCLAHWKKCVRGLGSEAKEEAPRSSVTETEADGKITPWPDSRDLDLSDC
T3 sequence (P21554 whole entry): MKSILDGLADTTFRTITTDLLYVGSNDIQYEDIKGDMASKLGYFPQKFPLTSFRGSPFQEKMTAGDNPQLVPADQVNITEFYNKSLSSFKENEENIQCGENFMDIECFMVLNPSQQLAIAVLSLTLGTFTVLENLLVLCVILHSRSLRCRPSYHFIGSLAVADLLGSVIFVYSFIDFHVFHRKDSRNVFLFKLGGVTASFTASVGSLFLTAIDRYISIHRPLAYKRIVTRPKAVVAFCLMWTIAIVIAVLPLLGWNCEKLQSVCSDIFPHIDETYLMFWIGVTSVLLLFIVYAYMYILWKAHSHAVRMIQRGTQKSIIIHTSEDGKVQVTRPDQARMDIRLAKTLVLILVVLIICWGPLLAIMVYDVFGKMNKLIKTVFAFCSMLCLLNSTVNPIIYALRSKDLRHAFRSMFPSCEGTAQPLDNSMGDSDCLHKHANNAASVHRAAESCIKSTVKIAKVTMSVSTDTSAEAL
Chain of Proprotein convertase subtilisin/kexin type 9 (Homo sapiens) (Q8NBP7 31-152 limits assumed): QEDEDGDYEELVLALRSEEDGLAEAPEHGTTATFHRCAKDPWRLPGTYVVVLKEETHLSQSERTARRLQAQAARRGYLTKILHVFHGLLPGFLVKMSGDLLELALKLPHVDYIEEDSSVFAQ
Chain of Proprotein convertase subtilisin/kexin type 9 (Homo sapiens) (Q8NBP7 153-692 limits assumed): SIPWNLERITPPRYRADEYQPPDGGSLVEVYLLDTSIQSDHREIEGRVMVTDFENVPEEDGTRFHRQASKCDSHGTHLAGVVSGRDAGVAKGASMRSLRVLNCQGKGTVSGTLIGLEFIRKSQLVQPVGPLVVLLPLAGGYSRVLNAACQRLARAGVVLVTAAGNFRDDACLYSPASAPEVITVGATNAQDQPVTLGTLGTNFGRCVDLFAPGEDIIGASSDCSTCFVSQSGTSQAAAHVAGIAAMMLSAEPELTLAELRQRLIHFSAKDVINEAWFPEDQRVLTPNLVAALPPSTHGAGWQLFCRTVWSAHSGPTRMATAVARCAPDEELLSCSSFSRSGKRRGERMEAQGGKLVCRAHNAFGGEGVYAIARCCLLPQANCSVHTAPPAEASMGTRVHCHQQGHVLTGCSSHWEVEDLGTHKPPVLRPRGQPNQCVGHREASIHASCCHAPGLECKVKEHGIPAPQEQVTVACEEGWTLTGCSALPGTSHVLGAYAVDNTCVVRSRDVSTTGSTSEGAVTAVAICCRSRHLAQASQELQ
Chain of Potassium voltage-gated channel subfamily KQT member 2 (Homo sapiens) (O43526 whole entry): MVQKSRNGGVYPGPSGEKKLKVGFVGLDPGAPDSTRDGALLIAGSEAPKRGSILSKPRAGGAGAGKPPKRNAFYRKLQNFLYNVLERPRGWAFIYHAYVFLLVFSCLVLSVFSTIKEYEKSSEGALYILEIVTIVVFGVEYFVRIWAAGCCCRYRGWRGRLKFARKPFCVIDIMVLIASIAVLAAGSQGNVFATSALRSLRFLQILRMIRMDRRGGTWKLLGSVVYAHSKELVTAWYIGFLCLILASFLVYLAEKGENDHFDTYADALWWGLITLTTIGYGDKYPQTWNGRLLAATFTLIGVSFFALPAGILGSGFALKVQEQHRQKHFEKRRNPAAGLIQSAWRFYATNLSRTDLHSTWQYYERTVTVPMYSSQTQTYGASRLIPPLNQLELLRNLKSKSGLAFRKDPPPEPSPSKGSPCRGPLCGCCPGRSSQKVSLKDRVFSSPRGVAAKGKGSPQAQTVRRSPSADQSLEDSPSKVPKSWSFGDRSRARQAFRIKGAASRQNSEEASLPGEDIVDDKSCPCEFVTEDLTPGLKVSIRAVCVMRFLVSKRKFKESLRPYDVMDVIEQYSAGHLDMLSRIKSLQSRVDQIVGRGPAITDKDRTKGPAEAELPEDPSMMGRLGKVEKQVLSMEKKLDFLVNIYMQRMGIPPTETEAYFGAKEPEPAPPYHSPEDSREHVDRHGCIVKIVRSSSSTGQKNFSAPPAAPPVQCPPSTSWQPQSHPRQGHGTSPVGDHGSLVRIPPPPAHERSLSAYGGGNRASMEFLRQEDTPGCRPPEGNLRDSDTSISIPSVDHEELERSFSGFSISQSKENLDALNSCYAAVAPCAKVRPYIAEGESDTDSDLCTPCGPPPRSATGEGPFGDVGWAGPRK
Chain of Interleukin-17A (Homo sapiens) (Q16552 whole entry): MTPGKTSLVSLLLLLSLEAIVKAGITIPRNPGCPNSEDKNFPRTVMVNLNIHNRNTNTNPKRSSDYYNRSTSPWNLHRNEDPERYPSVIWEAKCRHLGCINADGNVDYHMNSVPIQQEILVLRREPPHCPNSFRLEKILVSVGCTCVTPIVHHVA

Broadly, the inhibition is how much of the control response was suppressed. Broadly, the Ki is the dissociation constant of the complex between target and ligand, obtained from inhibition or displacement. Turning to `CCCOc1ccc2c(c1)c(C(=O)c1ccc(OC)cc1)cn2CC1CCOCC1`, the result (in [1]; in data set [3]; on Cannabinoid receptor 1 [7]; at Cannabinoid receptor 2 [12]; in data set [16]) was inactive. In addition, the figures for the Activity with HEK293 [2] and in the data set on HEK293 [8] were 95% and 127.6%, respectively. Moreover, the inhibition entry in data set [4], in data set [5] and in [13] was “inactive” each time. For the same molecule, the Emax entry at Cannabinoid receptor 1 [6] and at Cannabinoid receptor 2 [10] was “inactive” throughout. Besides, the inhibition on Cannabinoid receptor 2 [9] and at Cannabinoid receptor 1 [14] was > 50% each time. In addition, the Ki at Cannabinoid receptor 1 [11] was 4530 nM; on Cannabinoid receptor 2 [15], 1350 nM. Besides, the “growth inhibition (GI)” value in the data set on Leishmania donovani was “inactive”.
